Drawing on ChEMBL document CHEMBL4118270, “Synthesis, in vitro and in silico studies of novel potent urease inhibitors: N-[4-({5-[(3-Un/substituted-anilino-3-oxopropyl)sulfanyl]-1,3,4-oxadiazol-2-yl}methyl)-1,3-thiazol-2-yl]benzamides” (Bioorg Med Chem, 2018), this text covers IC50 and inhibition for 13 molecules.

Experiment [1] addresses Urease (Helicobacter pylori, UniProt Q0PXQ5). Kind of experiment: Inhibition of Campylobacter pylori urease preincubated for 5 mins followed by urea addition measured after 10 mins by Berthelot assay. The method in brief:
(§1)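 Modified Berthelot assay in pH 7.0 phosphate buffer. Sample and enzyme (0.135 units) are pre-incubated 5 min at 37 °C. Urea (20 mM stock) is added and incubated 10 min at 37 °C. […] IC50 is fitted from dilution series. Mean ± SEM, n = 3.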

Experiment [2] deals with Urease (Helicobacter pylori) (UniProt Q0PXQ5). Nature of the experiment: Inhibition of Campylobacter pylori urease preincubated for 5 mins followed by urea addition measured after 10 mins by Berthelot assay relative to control. On the set-up: concentration or dose not given beside the values. The method in brief: as §1
Chain of Urease (Helicobacter pylori) (Q0PXQ5 as listed by the source): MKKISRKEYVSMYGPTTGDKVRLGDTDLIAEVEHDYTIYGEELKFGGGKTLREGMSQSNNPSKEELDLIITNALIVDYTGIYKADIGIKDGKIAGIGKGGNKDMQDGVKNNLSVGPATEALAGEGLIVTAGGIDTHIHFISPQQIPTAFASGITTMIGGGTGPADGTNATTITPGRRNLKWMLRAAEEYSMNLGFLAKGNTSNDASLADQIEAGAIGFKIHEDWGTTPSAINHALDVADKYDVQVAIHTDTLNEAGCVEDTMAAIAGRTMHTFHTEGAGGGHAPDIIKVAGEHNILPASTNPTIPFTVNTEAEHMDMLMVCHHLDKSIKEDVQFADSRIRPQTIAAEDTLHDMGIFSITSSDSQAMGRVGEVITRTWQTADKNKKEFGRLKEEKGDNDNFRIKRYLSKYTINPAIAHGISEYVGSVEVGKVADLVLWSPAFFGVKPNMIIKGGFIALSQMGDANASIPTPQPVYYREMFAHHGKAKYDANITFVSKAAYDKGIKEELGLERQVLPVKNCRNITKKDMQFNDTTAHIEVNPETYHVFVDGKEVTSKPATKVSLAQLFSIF

Chain of Urease (Q0PXQ5 whole entry): as the sequence (Q0PXQ5 as listed by the source) above

Broadly, the IC50 is the point on the concentration scale where inhibition reaches its midpoint. What is called inhibition is the change of the read-out against control, counted positive when it falls. In experiment [1], `Cc1cc(C)cc(NC(=O)CCSc2nnc(Cc3csc(NC(=O)c4ccccc4)n3)o2)c1` gave an IC50 of 52.1 µM. The same molecule yielded an inhibition in experiment [2] of 64.8%.

For `CCOc1ccc(NC(=O)CCSc2nnc(Cc3csc(NC(=O)c4ccccc4)n3)o2)cc1`, the IC50 in experiment [1] came out at 23.2 µM. The molecule further gave an inhibition in experiment [2] of 88.8%.

Consider `Cc1ccc(C)c(NC(=O)CCSc2nnc(Cc3csc(NC(=O)c4ccccc4)n3)o2)c1`, for which the IC50 in experiment [1] was found to be 15.2 µM. Further, the inhibition in experiment [2] worked out at 77.9%.

The molecule `CCc1ccccc1NC(=O)CCSc1nnc(Cc2csc(NC(=O)c3ccccc3)n2)o1` gave an IC50 in experiment [1] of 2.58 µM. In experiment [2], the inhibition was 98.7%.

In the case of `Cc1ccc(NC(=O)CCSc2nnc(Cc3csc(NC(=O)c4ccccc4)n3)o2)cc1C`, half-maximal inhibition in experiment [1] (IC50) was put at 34.2 µM. In addition, the inhibition in experiment [2] was 76.5%.

As for `Cc1ccc(NC(=O)CCSc2nnc(Cc3csc(NC(=O)c4ccccc4)n3)o2)cc1`, the IC50 in experiment [1] amounted to 29.2 µM. This molecule also showed an inhibition in experiment [2] of 76.4%.

In experiment [1], `Cc1cccc(NC(=O)CCSc2nnc(Cc3csc(NC(=O)c4ccccc4)n3)o2)c1` showed an IC50 of 12.2 µM. The inhibition in experiment [2] turned out to be 84.8%.

On to `O=C(CCSc1nnc(Cc2csc(NC(=O)c3ccccc3)n2)o1)Nc1ccccc1`, for which the IC50 in experiment [1] was found to be 2.95 µM. In experiment [2], the inhibition is 98.5%.

Consider `Cc1ccccc1NC(=O)CCSc1nnc(Cc2csc(NC(=O)c3ccccc3)n2)o1`, for which it took 7.47 µM to reach half-maximal inhibition in experiment [1] (IC50). The molecule also registered an inhibition in experiment [2] of 98.2%.

Regarding `CCc1ccc(NC(=O)CCSc2nnc(Cc3csc(NC(=O)c4ccccc4)n3)o2)cc1`, the IC50 in experiment [1] worked out at 43.2 µM. The inhibition in experiment [2] amounted to 74.2%.

With `NC(N)=S` [THIOUREA], the IC50 in experiment [1] came to 21.1 µM.

In experiment [1], `Cc1cccc(C)c1NC(=O)CCSc1nnc(Cc2csc(NC(=O)c3ccccc3)n2)o1` showed an IC50 of 2.79 µM. Moreover, the inhibition in experiment [2] stood at 98.5%.

Molecule `Cc1cccc(NC(=O)CCSc2nnc(Cc3csc(NC(=O)c4ccccc4)n3)o2)c1C` showed an IC50 in experiment [1] of 48.2 µM. Further, the inhibition in experiment [2] is 69.8%.
